What was measured:
[1] = test system: Semliki Forest virus; test: Antiviral activity against forest virus; format: functional
In short: (§1)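 Disk-diffusion gradient assay. BSC1 (M199) or Vero (RPMI) monolayers with 10% inactivated calf serum are infected to give confluent plaques. They are overlaid with Eagle's/1% agar/5% calf serum. A 5-mm paper disk soaked in compound (5 mg/mL in DMSO) is placed centrally, then 3–4 days at 37 °C, fix and stain. Diameter of the destroyed central zone = toxicity. Plaque-free diameter minus toxic diameter = antiviral activity.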

[2] = test system: BSC-1; test: Inhibition of cellular DNA synthesis in BSCL cells at the dose of 17.0 ug/mL.; format: functional, Cercopithecidae; conditions: Chlorocebus aethiops
In short: (§2)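 HSV-1-infected BSC1 cells labelled with [3H]thymidine (2 μCi/mL) from 3 h post-infection and harvested at 22 h. Lysed with 1% SDS and 0.3 mg/mL Pronase for 5 h at 37 °C. DNA banded on CsCl gradient (pH 8.0, 35000 rpm, 20 °C, 48 h). TCA-precipitable radioactivity in viral and cellular DNA peaks is summed and expressed as % of infected untreated culture.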

[3] = test system: Human alphaherpesvirus 1; test: Inhibition of viral DNA synthesis in HSV-1 virus at the dose of 17.0 ug/mL.; format: functional; in short: as §2
[4] = test system: Vaccinia virus; test: Antiviral activity against Vaccinia virus; format: functional, Orthopoxvirus vaccinia; parameters: unit not given here; in short: as §1
[5] = test system: Human alphaherpesvirus 1; test: Growth inhibition against HSV-1 virus in BSCL cells at the dose of 17.0 ug/mL and 22h time of treatment.; format: functional; conditions: Human alphaherpesvirus 1, BSCL
In short: (§3)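 HSV-1 grown 22 h in BSC1 cells in the presence of compound after infection at 1 pfu/cell (1 h, 37 °C, wash, medium with 2% calf serum). Virus yield is titred by plaque assay on agar overlay: 4 days at 37 °C, crystal violet stain, plaque count. Reported as % inhibition of virus growth.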

[6] = test system: Human alphaherpesvirus 1; test: Antiviral activity against HSV-1 (Herpes simplex virus); format: functional; in short: as §1
[7] = test system: Vero; test: Cytotoxicity against BSCL and Vero cells; format: functional, Chlorocebus sabaeus; in short: as §1
[8] = test system: Human alphaherpesvirus 1; test: Growth inhibition against HSV-1 virus in BSCL cells at the dose of 1.4 ug/mL and 22h time of treatment.; format: functional; conditions: Human alphaherpesvirus 1, BSCL; in short: as §3
[9] = test system: BSC-1; test: Inhibition of cellular DNA synthesis in BSCL cells at the dose of 1.4 ug/mL.; format: functional, Cercopithecidae; conditions: Chlorocebus aethiops; in short: as §2
[10] = test system: Human alphaherpesvirus 1; test: Inhibition of viral DNA synthesis in HSV-1 virus at the dose of 1.4 ug/mL.; format: functional; in short: as §2
[11] = test system: BSC-1; test: Inhibition of cellular DNA synthesis in BSCL cells at the dose of 0.8 ug/mL.; format: functional, Cercopithecidae; conditions: Chlorocebus aethiops; in short: as §2
[12] = test system: Human alphaherpesvirus 1; test: Inhibition of viral DNA synthesis in HSV-1 virus at the dose of 0.8 ug/mL.; format: functional; in short: as §2
[13] = test system: Human alphaherpesvirus 1; test: Growth inhibition against HSV-1 virus in BSCL cells at the dose of 0.8 ug/mL and 22h time of treatment.; format: functional; conditions: Human alphaherpesvirus 1, BSCL; in short: as §3

SMILES | Antiviral activity [1] [mm] | Antiviral activity [4] | Antiviral activity [6] [mm] | Cytotoxicity [7] [mm] | also measured
CC(=O)C(=C[C@@H]1O[C@H](c2ccccc2)O[C@@H]2CO[C@@H](c3ccccc3)O[C@@H]12)C(C)=O | 0 | 5 | 11 | 10 | inhibition at 17 µg/mL [2]: 80.7%; inhibition at 17 µg/mL [3]: 50.9%; inhibition at 17 µg/mL [5]: 95.5%
CC(=O)OCC(OC(C)=O)C(OC(C)=O)C(OC(C)=O)C(C=C(C(C)=O)C(C)=O)OC(C)=O (stereo unspecified) | 0 | 3 | 1 | 8 | –
CC(=O)/C(=C\[C@@H]1O[C@H](c2ccccc2)O[C@@H]2CO[C@@H](c3ccccc3)O[C@@H]12)C(=O)c1ccccc1 | 0 | 8 | 12 | 14 | –
CC(=O)OC(C=C(C(C)=O)C(C)=O)C(OC(=O)c1ccccc1)C(COC(=O)c1ccccc1)OC(C)=O (stereo unspecified) | 4 | 6 | 4 | 2 | –
CC(=O)OCC(OC(C)=O)C(OC(C)=O)C(C=C(C(C)=O)C(C)=O)OC(C)=O (stereo unspecified) | 0 | 0 | 11 | 13 | –
O=C1OCC/C1=C\[C@@H]1O[C@H](c2ccccc2)O[C@@H]2CO[C@@H](c3ccccc3)O[C@@H]12 | 0 | 14 | 0 | 3 | –
CC(=O)/C(=C\[C@@H]1O[C@H](c2ccccc2)O[C@H](CC(=O)Oc2ccccc2)[C@H]1C(=O)Oc1ccccc1)C(=O)Nc1ccccc1 | 0 | 9 | 2 | 4 | –
O=C[C@@H]1O[C@H](c2ccccc2)O[C@@H]2CO[C@@H](c3ccccc3)O[C@@H]12 | 6 | 12 | 8 | 8 | –
Nc1ccn([C@@H]2O[C@H](CO)[C@@H](O)[C@@H]2O)c(=O)n1 [CYTARABINE] | – | – | – | – | inhibition at 1.4 µg/mL [8]: 93.6%; inhibition at 1.4 µg/mL [9]: 38.3%; inhibition at 1.4 µg/mL [10]: 0%
O=c1[nH]c(=O)n([C@H]2C[C@H](O)[C@@H](CO)O2)cc1I [IDOXURIDINE] | – | – | – | – | inhibition at 0.8 µg/mL [11]: 21.5%; inhibition at 0.8 µg/mL [12]: 31.1%; inhibition at 0.8 µg/mL [13]: 71.3%

— ChEMBL document CHEMBL1122461, “Antiviral compounds. 1. Structure-activity relationship of some antiviral enediones derived from aldehydo sugars” (1983)
